Assays:
[1] = system: P. falciparum 3D7 (chloroquine-sensitive); type: cell-based; conditions: Plasmodium falciparum, 3D7, Erythrocyte, 48 h, read-out: ED50 (nM) 3D7
In short: (§1)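 Parasites cultured in type A+ human erythrocytes (2% hematocrit) in RPMI-1640 with 20% heat-inactivated type A+ human plasma, under 5% CO2/5% O2/90% N2. Test compound in DMSO added to culture at 0.5% parasitemia and 0.5% hematocrit. Incubated 37 °C for 48 h, then [8-3H]hypoxanthine (0.3 µCi) added for a further 24 h. Cells harvested to filter mats and counted by β-scintillation. Uninfected-erythrocyte background subtracted; DMSO-only wells taken as 100% growth. ED50 from linear regression of incorporation vs concentration.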

rat PFT = rat PFT (Rattus norvegicus, UniProt Q02293+Q04631); experiment: rat PFT [3H] scintillation proximity assay; type: biochemical
[2] = system: PfPFT (P. falciparum protein farnesyltransferase); experiment: PfPFT [3H] scintillation proximity assay; type: biochemical; conditions: rat PFT IC50 / PfPFT IC50
[3] = system: P. falciparum K1 (chloroquine-resistant, pyrimethamine-resistant); type: cell-based; conditions: Plasmodium falciparum, K1, Erythrocyte, 48 h, read-out: ED50 (nM) K1
In short: as §1

[4] = biological target: PfPFT (P. falciparum protein farnesyltransferase) (Plasmodium falciparum, UniProt Q5EI73+Q5EI74); conditions: 50 nM inhibitor concentration; previously published data ref 26, 27; cited from earlier work
[5] = system: P. falciparum K1 (chloroquine-resistant, pyrimethamine-resistant); conditions: strain K1, infected erythrocytes; previously published data ref 26, 27; cited from earlier work
[6] = system: P. falciparum 3D7 (chloroquine-sensitive); conditions: strain 3D7, infected erythrocytes; previously published data ref 26, 27; cited from earlier work
[7] = incubation with liver microsomes; cited from earlier work

SMILES	IC50 [1] [nM]	IC50 (rat PFT) [nM]	Selectivity (ratio of rat to P. falciparum PFT IC50 values) [2] [fold]	IC50 [3] [nM]	Inhibition of PfFTase (%) 50 nM [4] [%]	ED50 (nM) K1 [5] [nM]	ED50 (nM) 3D7 [6] [nM]	metabolic stability [7]
Cn1cnc(S(=O)(=O)N(CC2CCN(C(=O)OC(C)(C)C)CC2)[C@@H]2CCC[C@@H]2N(Cc2cncn2C)c2ccc(C#N)cc2)c1 (racemic) [6d, (±)-[N-(N-tert-Butoxycarbonylpiperidin-4-ylmethyl)-N-{cis-2-[(4-cyanophenyl)(3-methyl-3H-imidazol-4-ylmethyl)amino]cyclopentyl}]-1-methyl-1H-imidazole-4-sulfonamide]	3000	> 1000	>2.9					
Cn1cnc(S(=O)(=O)N(CC2CCN(C(=O)OC(C)(C)C)CC2)[C@H]2CCC[C@@H]2N(Cc2cncn2C)c2ccc(C#N)cc2)c1 (racemic) [7d, (±)-[N-(N-tert-Butoxycarbonylpiperidin-4-ylmethyl)-N-{trans-2-[(4-cyanophenyl)(3-methyl-3H-imidazol-4-ylmethyl)amino]cyclopentyl}]-1-methyl-1H-imidazole-4-sulfonamide]		> 1000	>100	600				
Cn1cnc(S(=O)(=O)N(CCN(Cc2cncn2C)c2ccc(C#N)cc2)Cc2ccsc2)c1 [1c]					100	240	150	
Cn1cnc(S(=O)(=O)N(CCN(Cc2cncn2C)c2ccc(C#N)cc2)CC2CCN(C(=O)OC(C)(C)C)CC2)c1 [1d]						54	88	limited
